These results are taken from ChEMBL document CHEMBL3875171, “[1,2]Oxazolo[5,4-e]isoindoles as promising tubulin polymerization inhibitors” (Eur J Med Chem, 2016).

A short description of data set [1]: Cytotoxicity against human PC3 cells assessed as growth inhibition after 72 hrs by MTS assay. The class given is functional, cell-based. The settings on record: PC-3, 72 h. Put shortly:
(§1)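 Log-phase cells seeded at 4500 cells/50 µL and grown 24 h, then exposed 72 h to 0.01-100 µM compound; vehicle controls 0.01% DMSO. MTS read-out at 490 nm, expressed as % of DMSO-treated cells. Eight replicates per condition, at least three independent repeats; IC50 read graphically from dose-response curves.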
In general terms: Formazan colour is commonly taken as a measure of viable cells.

A short description of data set [2]: Cytotoxicity against human JR8 cells assessed as growth inhibition after 72 hrs by MTS assay. To be noted: JR8, 72 h. The class given is functional, cell-based. In outline:
as §1

The nature of data set [3]: Cytotoxicity against human MCF7 cells assessed as growth inhibition after 72 hrs by MTS assay. The class given is functional, cell-based. To be noted: MCF7, 72 h. Put shortly: as §1
A short description of data set [4]: Cytotoxicity against human MDA-MB-231 cells assessed as growth inhibition after 72 hrs by MTS assay. It counts as functional, cell-based. To be noted: MDA-MB-231, 72 h. Put shortly: as §1
Data set [5] can be described thus: Cytotoxicity against human M14 cells assessed as growth inhibition after 72 hrs by MTS assay. The class given is functional, cell-based. To be noted: M14, 72 h. Put shortly: as §1
Data set [6] can be described thus: Cytotoxicity against human MP8 cells assessed as growth inhibition after 72 hrs by MTS assay. The settings on record: MP8, 72 h. It counts as functional, cell-based. Put shortly: as §1
Data set [7] in a line: Cytotoxicity against human STO cells assessed as growth inhibition after 72 hrs by MTS assay. The class given is functional, cell-based. In outline: as §1
Data set [8] in a line: Cytotoxicity against human DU145 cells assessed as growth inhibition after 72 hrs by MTS assay. It counts as functional, cell-based. The settings on record: DU-145, 72 h. Put shortly:
as §1

Data set [9] can be described thus: Cytotoxicity against human MCF10A cells assessed as growth inhibition after 72 hrs by MTS assay. It counts as toxicity, cell-based, MCF-10A. In outline: as §1
Data set [10] can be described thus: Cytotoxicity against human WI38 cells assessed as growth inhibition after 72 hrs by MTS assay. The class given is toxicity, cell-based, WI-38. In outline: as §1

A word on the IC50: it is the concentration that inhibits the measured activity by half.

For the molecule `COc1ccc(-n2cc3c(c2)-c2oncc2CC3)cc1`, the IC50 was found to be 79.9 µM in data set [1]; 61.6 µM in [2]; 79.6 µM in [3]; 57.5 µM in data set [4]; 58.5 µM in [5]; 21.2 µM in [6]. In addition, the IC50 was found to be 25.5 µM in data set [7] and 81.1 µM in data set [8].
As to `COc1ccc(Cn2cc3c(c2)-c2oncc2CC3)cc1`, the IC50 in data set [1] was 18.6 µM; in [2], 9.15 µM; in data set [3] it was 7.89 µM; in data set [4] it was 15.6 µM; in [5], 12.5 µM; in [6], greater than 100 µM. Moreover, the IC50 in data set [7] was greater than 100 µM; in data set [8], 15.2 µM. For the same molecule, the 50% inhibitory concentration (IC50) at 72 h in [9] and in data set [10] was greater than 100 µM throughout.
On to `CCOC(=O)c1c2c(c(C)n1Cc1ccc(OC)cc1)-c1oncc1CC2`, for which the IC50 in data set [1], in data set [2], in data set [3], in [4], in [5] and in data set [6] was greater than 100 µM throughout. The IC50 in [7] and in [8] was greater than 100 µM each time.
On to `Cc1c2c(cn1Cc1ccccc1)CCc1cnoc1-2`, for which the IC50 in data set [1], in data set [2], in [3], in data set [4], in [5] and in data set [6] was greater than 100 µM each time. The IC50 in data set [7] and in data set [8] was greater than 100 µM in each case.
With `CCOC(=O)c1c2c(c(C)n1Cc1ccccc1)-c1oncc1CC2`, the IC50 in data set [1], in [2], in [3], in [4], in data set [5] and in [6] was greater than 100 µM in each case. Also, the IC50 in [7] and in data set [8] was greater than 100 µM in each case.
Consider `COc1cccc(Cn2cc3c(c2)-c2oncc2CC3)c1OC`, for which the half-inhibitory concentration (IC50) in [1], in [2], in [3], in [4], in data set [5] and in data set [6] was greater than 100 µM in each case. Moreover, the IC50 in data set [7] and in [8] was greater than 100 µM in each case.
Regarding `CCOC(=O)c1c2c(c(C)n1C)-c1oncc1CC2`, the IC50 in data set [1], in data set [2], in [3], in [4], in data set [5] and in data set [6] was greater than 100 µM each time. The IC50 in [7] and in data set [8] was greater than 100 µM throughout.
For `Cn1cc2c(c1)-c1oncc1CC2`, the IC50 in [1] is 77.1 µM; in data set [2] it was 58.4 µM; in [3], 86.6 µM; in data set [4], 55.4 µM; in data set [5] it was 65.8 µM; in data set [6], 26.7 µM. Further, the IC50 is 28.1 µM in data set [7] and 69.3 µM in data set [8].
For `Cc1c2c(cn1C)CCc1cnoc1-2`, the IC50 in [1], in data set [2], in [3], in data set [4], in data set [5] and in [6] was greater than 100 µM in each case. Moreover, the IC50 in [7] and in data set [8] was greater than 100 µM throughout.
In the case of `c1ccc(-n2cc3c(c2)-c2oncc2CC3)cc1`, the IC50 in [1] amounted to 70.5 µM; in [2], 59.6 µM; in [3] it was 81.2 µM; in data set [4] it was 68.4 µM; in data set [5], 63.4 µM; in [6], 25.3 µM. Besides, the IC50 in [7] was found to be 29.5 µM; in data set [8], 76.4 µM.
On to `Cc1ccc(Cn2cc3c(c2)-c2oncc2CC3)cc1`, for which the IC50 in [1], in data set [2], in [3], in [4], in data set [5] and in [6] was greater than 100 µM in each case. Besides, the 50% inhibitory concentration (IC50) in [7] and in data set [8] was greater than 100 µM throughout.
